Reference: ChEMBL document CHEMBL1125299, “Novel positive inotropic agents: synthesis and biological activities of 6-(3-amino-2-hydroxypropoxy)-2(1H)-quinolinone derivatives” (1992)

Tests used:
Canis familiaris [1] = organism: Canis familiaris; assay: The inotropic effect tested in vitro by using isolated blood-perfused dog heart preparations; type: functional, Canis lupus familiaris
Summary of the method: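 Isolated dog papillary muscle, blood-perfused by cross-circulation through cannulated arteries from a pentobarbital-anesthetized, heparinized donor dog. Intra-arterial microsyringe injection; developed tension recorded. Activity ratio = amrinone ED50 (half-maximal amrinone response) / test-compound dose producing an equal response.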

Canis familiaris [2] = organism: Canis familiaris; assay: The chronotropic effect tested in vitro by using isolated blood-perfused dog heart preparations; type: functional, Canis lupus familiaris
Summary of the method: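 Isolated dog sinoatrial node preparation, cross-circulated through cannulated arteries with blood from a pentobarbital-anesthetized, heparinized donor dog. Compounds were given intra-arterially by microsyringe, and sinus rate was recorded. Reported as an activity ratio: amrinone ED50 (dose giving half-maximal amrinone response) divided by the test-compound dose producing the same response.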

Row | Compound | Activity (Canis familiaris [1]) | Activity (Canis familiaris [2])
1 | CCN(CCCc1ccccc1)CC(O)COc1ccc2nc(O)ccc2c1 (stereo unspecified) | 3.2 | 0.2
2 | CN(Cc1ccccc1)CC(O)COc1ccc2c(c1)CCC(=O)N2 (stereo unspecified) | 0.1 | -0.2
3 | CN(CCN(C)c1ccccc1)CC(O)COc1ccc2nc(O)ccc2c1 (stereo unspecified) | 5 | 0
4 | CN(CCSc1ccccc1)CC(O)COc1ccc2nc(O)ccc2c1 (stereo unspecified) | 4.5 | -1.1
5 | COc1ccc(CNCC(O)COc2cc(C)c3nc(O)ccc3c2)cc1OC (stereo unspecified) | 0.5 | 0
6 | Oc1ccc2cc(OCC(O)CNCc3ccc(F)cc3)ccc2n1 (stereo unspecified) | 3.5 | 0
7 | CCN(CCc1ccccc1)CC(O)COc1ccc2nc(O)ccc2c1 (stereo unspecified) | 6.9 | 0.8
8 | COc1ccc(CNCC(O)COc2cccc3nc(O)ccc23)cc1OC (stereo unspecified) | 0 | 0
9 | CN(Cc1ccccc1)CC(O)COc1ccc2nc(O)ccc2c1 (stereo unspecified) | 5.1 | 0
10 | COc1ccc(CNCC(O)COc2cccc3ccc(O)nc23)cc1OC (stereo unspecified) | 0 | 0
11 | CN(CCS(=O)(=O)c1ccccc1)CC(O)COc1ccc2nc(O)ccc2c1 (stereo unspecified) | 2.1 | 0.1
12 | CCN(Cc1ccccc1)CC(O)COc1cc(F)c2nc(O)ccc2c1 (stereo unspecified) | 4.1 | 0
13 | CN(Cc1ccc(Cl)cc1)CC(O)COc1ccc2nc(O)ccc2c1 (stereo unspecified) | 4 | 0.1
14 | CN(Cc1ccccn1)CC(O)COc1ccc2nc(O)ccc2c1 (stereo unspecified) | 2.2 | 0
15 | CN(Cc1cccnc1)CC(O)COc1ccc2nc(O)ccc2c1 (stereo unspecified) | 1.7 | 0.3
16 | Oc1ccc2cc(OCC(O)CNCCCc3ccccc3)ccc2n1 (stereo unspecified) | 3.6 | 0.4
17 | CN(CCCSc1ccccc1)CC(O)COc1ccc2nc(O)ccc2c1 (stereo unspecified) | 1.3 | 4.3
18 | COc1ccc(CNCC(O)COc2ccc3ccc(O)nc3c2)cc1OC (stereo unspecified) | 0 | -0.2
19 | Oc1ccc2cc(OCC(O)CNCc3ccccc3)ccc2n1 (stereo unspecified) | 2.2 | 0

Row | Compound | Activity (Canis familiaris [1]) | Activity (Canis familiaris [2])
20 | COc1cccc(CNCC(O)COc2ccc3nc(O)ccc3c2)c1 (stereo unspecified) | 3.8 | 0
21 | COc1ccc(CN(C)CC(O)COc2ccc3nc(O)ccc3c2)cc1 (stereo unspecified) | 2.8 | 0.2
22 | COc1ccc(CNCC(O)COc2ccc3nc(O)ccc3c2)cc1 (stereo unspecified) | 4.9 | 0
23 | CN(CCc1ccccn1)CC(O)COc1ccc2nc(O)ccc2c1 (stereo unspecified) | 2.2 | 0
24 | CCN(Cc1ccccc1)CC(O)COc1cc(C)c2nc(O)ccc2c1 (stereo unspecified) | 0.8 | -0.4
25 | CCN(Cc1ccccc1)CC(O)COc1ccc2nc(O)ccc2c1 (stereo unspecified) | 4 | 0
26 | CN(CC[S+]([O-])c1ccccc1)CC(O)COc1ccc2nc(O)ccc2c1 (stereo unspecified) | 2.3 | 0
27 | Oc1ccc2cc(OCC(O)CNCc3cccs3)ccc2n1 (stereo unspecified) | 3.1 | 0.8
28 | CN(Cc1ccc(F)cc1)CC(O)COc1ccc2nc(O)ccc2c1 (stereo unspecified) | 2.8 | 0
29 | Oc1ccc2cc(OCC(O)CNCCc3ccccc3)ccc2n1 (stereo unspecified) | 1.5 | 0
30 | COc1ccc(CNCC(O)COc2ccc3[nH]c(=O)ccc3c2)cc1OC (stereo unspecified) [TOBORINONE] | 5.2 | 0
31 | COc1ccc(CCNCC(O)COc2ccc3nc(O)ccc3c2)cc1OC (stereo unspecified) | 1.7 | -0.5
32 | Oc1ccc2cc(OCC(O)CNCc3ccccn3)ccc2n1 (stereo unspecified) | 0.6 | 0
33 | CN(Cc1ccncc1)CC(O)COc1ccc2nc(O)ccc2c1 (stereo unspecified) | 2.3 | 0.1
34 | CN(CCCN(C)c1ccccc1)CC(O)COc1ccc2nc(O)ccc2c1 (stereo unspecified) | 1.3 | 0
35 | Oc1ccc2cc(OCC(O)CNCc3ccc(Cl)cc3)ccc2n1 (stereo unspecified) | 4.9 | 0
36 | Cc1ccc(CN(C)CC(O)COc2ccc3nc(O)ccc3c2)cc1 (stereo unspecified) | 1.7 | 0
37 | CN(Cc1ccccc1)CC(O)COc1ccc2nc(O)c(C#N)cc2c1 (stereo unspecified) | 1.6 | 1.1
38 | CCN(CCOc1ccccc1)CC(O)COc1ccc2nc(O)ccc2c1 (stereo unspecified) | 5.3 | 0
